The nature of experiment [1]: Cytotoxicity against human MCF7 cells assessed as cell growth inhibition by MTT assay. The format is functional, cell-based.
The nature of experiment [2]: Cytotoxicity against human DU145 cells assessed as cell growth inhibition by MTT assay. The format is functional, cell-based. Particulars: DU-145. On the technique in general: Tetrazolium assays rely on reduction of a dye to a coloured formazan, in cell work by metabolically active cells.
The nature of experiment [3]: Cytotoxicity against human SKOV3 cells assessed as cell growth inhibition by MTT assay. The format is functional, cell-based. Particulars: SK-OV-3.
Experiment [4] can be described thus: Cytotoxicity against human HeLa cells assessed as cell growth inhibition by MTT assay. The format is functional, cell-based.
The subject of experiment [5] is Pichia sporocuriosa. Kind of experiment: Antifungal activity against Issatchenkia hanoiensis MTCC 4755 after 24 hrs by well diffusion method. The format is functional. The conditions noted are these: MTCC 4755, 24 h. An outline of the steps:
(§1)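 Candida/Issatchenkia lawns (0.1 mL suspension) on Mueller-Hinton agar; 6.0 mm bored wells receive compound across a 250 to 0.48 per-well dose range, methanol as negative control. Plates kept 24 h at 30 °C. MIC is the lowest concentration producing a visible inhibition zone. Duplicate runs, mean values.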
(In agar diffusion tests the substance spreads into inoculated agar from a disc or well.)

Experiment [6] relates to Candida albicans. As to the kind of experiment: Fungicidal activity against Candida albicans MTCC 183 after 24 hrs. The format is functional. Particulars: MTCC 183, 24 h. The essentials:
(§2)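 Candida grown overnight in Mueller Hinton broth. Compound serially diluted in the same broth from 150 to 0 and inoculated to a final 1.5 × 10^8 CFU/mL (0.5 McFarland), then 24 h at 37 °C. Tube contents plated onto Mueller Hinton agar for 24 h at 37 °C. MFC is the lowest concentration killing the yeast. Duplicates.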

Experiment [7] is described as follows: Antifungal activity against Candida glabrata MTCC 3019 after 24 hrs by well diffusion method. The format is functional. Particulars: Nakaseomyces glabratus. The essentials: as §1
Experiment [8] deals with Candida albicans. Kind of experiment: Antifungal activity against Candida albicans MTCC 4748 after 24 hrs by well diffusion method. The format is functional. The conditions noted are these: MTCC 4748, 24 h. The essentials: as §1
Experiment [9] relates to Candida albicans. As to the kind of experiment: Antifungal activity against Candida albicans MTCC 3958 after 24 hrs by well diffusion method. The format is functional. Particulars: MTCC 3958, 24 h. The essentials: as §1
For experiment [10], the system named is Candida albicans. Kind of experiment: Fungicidal activity against Candida albicans MTCC 1637 after 24 hrs. The format is functional. The conditions noted are these: MTCC 1637, 24 h. The essentials: as §2
For experiment [11], the system named is Candida albicans. Kind of experiment: Antifungal activity against Candida albicans MTCC 183 after 24 hrs by well diffusion method. The format is functional. The conditions noted are these: MTCC 183, 24 h. An outline of the steps: as §1
Experiment [12] relates to Candida albicans. As to the kind of experiment: Fungicidal activity against Candida albicans MTCC 4748 after 24 hrs. The format is functional. The conditions noted are these: MTCC 4748, 24 h. An outline of the steps:
as §2

The test system of experiment [13] is Pichia sporocuriosa. Kind of experiment: Fungicidal activity against Issatchenkia hanoiensis MTCC 4755 after 24 hrs. The format is functional. Particulars: MTCC 4755, 24 h. The essentials:
(§3)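 Broth dilution in Mueller Hinton broth with serial compound concentrations from […]. Overnight Candida cultures added to a final 1.5 × 10^8 CFU/mL (0.5 McFarland). Incubated 24 h at 37 °C, then 10 µL of each tube plated on Mueller Hinton agar for 24 h at 37 °C. MFC taken as the lowest concentration that kills the strain. Run in duplicate.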

A short description of experiment [14]: Antifungal activity against Candida krusei MTCC 3020 after 24 hrs by well diffusion method. The format is functional. The conditions noted are these: Pichia kudriavzevii. The essentials: as §1
Experiment [15] has as its system Candida albicans. As to the kind of experiment: Fungicidal activity against Candida albicans MTCC 854 after 24 hrs. The format is functional. Particulars: MTCC 854, 24 h. The essentials:
as §2

Experiment [16] has as its system Candida albicans. Kind of experiment: Antifungal activity against Candida albicans MTCC 1637 after 24 hrs by well diffusion method. The format is functional. Particulars: MTCC 1637, 24 h. The essentials:
as §1

Experiment [17] has as its system [Candida] aaseri. Kind of experiment: Fungicidal activity against Candida aaseri MTCC 1962 after 24 hrs. The format is functional. Particulars: Yamadazyma aaseri, MTCC 1962, 24 h. The essentials: as §2
For experiment [18], the system named is Candida albicans. As to the kind of experiment: Antifungal activity against Candida albicans MTCC 854 after 24 hrs by well diffusion method. The format is functional. The conditions noted are these: MTCC 854, 24 h. An outline of the steps:
as §1

Experiment [19] deals with Candida albicans. Kind of experiment: Fungicidal activity against Candida albicans MTCC 3018 after 24 hrs. The format is functional. Particulars: MTCC 3018, 24 h. The essentials: as §2
For experiment [20], the system named is [Candida] aaseri. Kind of experiment: Antifungal activity against Candida aaseri MTCC 1962 after 24 hrs by well diffusion method. The format is functional. Particulars: Yamadazyma aaseri, MTCC 1962, 24 h. An outline of the steps: as §1
Experiment [21] relates to Candida albicans. Kind of experiment: Antifungal activity against Candida albicans MTCC 3018 after 24 hrs by well diffusion method. The format is functional. The conditions noted are these: MTCC 3018, 24 h. The essentials: as §1
The subject of experiment [22] is Candida albicans. Kind of experiment: Fungicidal activity against Candida albicans MTCC 3017 after 24 hrs. Particulars: MTCC 3017, 24 h. The format is functional. An outline of the steps:
as §2

For experiment [23], the system named is Candida parapsilosis. Kind of experiment: Fungicidal activity against Candida parapsilosis MTCC 1744 after 24 hrs. The format is functional. Particulars: Lodderomyces parapsilosis, MTCC 1744, 24 h. An outline of the steps: as §3
Experiment [24] deals with Pichia kudriavzevii. As to the kind of experiment: Fungicidal activity against Candida krusei MTCC 3020 after 24 hrs. The format is functional. Particulars: MTCC 3020, 24 h. The essentials: as §3
Experiment [25] can be described thus: Antifungal activity against Candida parapsilosis MTCC 1744 after 24 hrs by well diffusion method. The format is functional. The essentials: as §1
For experiment [26], the system named is Candida albicans. As to the kind of experiment: Antifungal activity against Candida albicans MTCC 7315 after 24 hrs by well diffusion method. The format is functional. The conditions noted are these: MTCC 7315, 24 h. The essentials: as §1
Experiment [27] has as its system Candida albicans. Kind of experiment: Fungicidal activity against Candida albicans MTCC 3958 after 24 hrs. The format is functional. The conditions noted are these: MTCC 3958, 24 h. The essentials: as §2
In experiment [28] the test system is Candida albicans. Kind of experiment: Fungicidal activity against Candida albicans MTCC 227 after 24 hrs. The format is functional. Particulars: MTCC 227, 24 h. An outline of the steps: as §2
Experiment [29] has as its system Candida albicans. As to the kind of experiment: Antifungal activity against Candida albicans MTCC 3017 after 24 hrs by well diffusion method. The conditions noted are these: MTCC 3017, 24 h. The format is functional. The essentials:
as §1

The subject of experiment [30] is Nakaseomyces glabratus. Kind of experiment: Fungicidal activity against Candida glabrata MTCC 3019 after 24 hrs. The format is functional. Particulars: MTCC 3019, 24 h. The essentials:
as §2

Experiment [31] concerns Candida albicans. As to the kind of experiment: Antifungal activity against Candida albicans MTCC 227 after 24 hrs by well diffusion method. The format is functional. The conditions noted are these: MTCC 227, 24 h. An outline of the steps:
as §1

Experiment [32] deals with Candida albicans. Kind of experiment: Fungicidal activity against Candida albicans MTCC 7315 after 24 hrs. The format is functional. The conditions noted are these: MTCC 7315, 24 h. The essentials: as §2

Our source for the IC50, MIC and MFC values is ChEMBL document CHEMBL3853298, “Total synthesis and in vitro bioevaluation of clavaminols A, C, H & deacetyl clavaminol H as potential chemotherapeutic and antibiofilm agents” (Eur J Med Chem, 2016).

pIC50: −log10 of the molar value. Converted amounts (≈) assume the structure as drawn.

The pIC50 is −log10 of the IC50, conventionally taken in molar units. One may read the MIC as the smallest concentration in the dilution series that meets the test's criterion for growth inhibition. Lower therefore signals inhibition by little substance. As a reminder, the MFC is the lowest tested concentration that kills the fungus rather than only halting it. Low values mean more potent killing, high ones less potent killing.

In the case of `CCCCCCCCC[C@H](O)[C@@H](C)NC(C)=O` [CLAVAMINOL C], the pIC50 in experiment [1] is 4.79; in experiment [2], 4.74; in experiment [3], 4.85; in experiment [4], 4.73.

`COc1cccc2c1C(=O)c1c(O)c3c(c(O)c1C2=O)C[C@@](O)(C(=O)CO)C[C@@H]3O[C@H]1C[C@H](N)[C@H](O)[C@H](C)O1` [DOXORUBICIN]: the negative logarithm of the IC50 (pIC50) in [1] is 6.10; in experiment [2], 6.15; in experiment [3], 6.15.

As for `Clc1ccc(COC(Cn2ccnc2)c2ccc(Cl)cc2Cl)c(Cl)c1` (stereo not given) [MICONAZOLE], the MIC in [5], in experiment [7], in [8], in experiment [9], in experiment [11] and in experiment [14] was 7.8 mg/L (≈ 18.7 µM) throughout. The MIC in [16], in experiment [18], in experiment [20], in experiment [21], in experiment [25] and in experiment [26] was 7.8 mg/L (≈ 18.7 µM) in each case. For the same molecule, the MIC in experiment [29] and in [31] was 7.8 mg/L (≈ 18.7 µM) throughout. For the same molecule, the MFC in experiment [6] is 7.8 mg/L (≈ 18.7 µM); in experiment [10], 15.6 mg/L (≈ 37.5 µM); in experiment [12], 7.8 mg/L (≈ 18.7 µM); in [13] it was 7.8 mg/L (≈ 18.7 µM); in experiment [15], 15.6 mg/L (≈ 37.5 µM); in experiment [17] it was 7.8 mg/L (≈ 18.7 µM). In addition, the MFC in [19] amounted to 7.8 mg/L (≈ 18.7 µM); in experiment [22], 7.8 mg/L (≈ 18.7 µM); in experiment [23], 7.8 mg/L (≈ 18.7 µM); in [24], 7.8 mg/L (≈ 18.7 µM); in experiment [27], 15.6 mg/L (≈ 37.5 µM); in experiment [28], 15.6 mg/L (≈ 37.5 µM). Moreover, the MFC turned out to be 15.6 mg/L (≈ 37.5 µM) in experiment [30] and 7.8 mg/L (≈ 18.7 µM) in experiment [32].
